Assay results as given in PMC3065194 (Biochemical and biophysical research communications, 2010).

Legend:
integrin CD11b/CD18 = integrin CD11b/CD18 (Mus musculus, UniProt P05555+P11835); test: Neutrophil adhesion assay; type: cell-based; conditions: WT B6 mouse neutrophils, Figure 3B
Summary of the method: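 Peritoneal neutrophils were isolated from thioglycollate-stimulated 8–10-week-old WT B6 mice and suspended in TBS with 0.5% gelatin in ligand-coated wells. Cells were incubated 10 min at 37°C with 5 μM test compound plus agonist, either Mn²⁺ (0.1 mM) or PMA (15 nM). Plates were inverted 30 min at room temperature to remove non-adherent cells. Adherent cells were counted by imaging microscopy, in triplicate wells.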

integrin CD11a/CD18 = conditions: related integrin CD11a/CD18; cited from earlier work

Chain of integrin CD11b/CD18 (P05555 17-1153): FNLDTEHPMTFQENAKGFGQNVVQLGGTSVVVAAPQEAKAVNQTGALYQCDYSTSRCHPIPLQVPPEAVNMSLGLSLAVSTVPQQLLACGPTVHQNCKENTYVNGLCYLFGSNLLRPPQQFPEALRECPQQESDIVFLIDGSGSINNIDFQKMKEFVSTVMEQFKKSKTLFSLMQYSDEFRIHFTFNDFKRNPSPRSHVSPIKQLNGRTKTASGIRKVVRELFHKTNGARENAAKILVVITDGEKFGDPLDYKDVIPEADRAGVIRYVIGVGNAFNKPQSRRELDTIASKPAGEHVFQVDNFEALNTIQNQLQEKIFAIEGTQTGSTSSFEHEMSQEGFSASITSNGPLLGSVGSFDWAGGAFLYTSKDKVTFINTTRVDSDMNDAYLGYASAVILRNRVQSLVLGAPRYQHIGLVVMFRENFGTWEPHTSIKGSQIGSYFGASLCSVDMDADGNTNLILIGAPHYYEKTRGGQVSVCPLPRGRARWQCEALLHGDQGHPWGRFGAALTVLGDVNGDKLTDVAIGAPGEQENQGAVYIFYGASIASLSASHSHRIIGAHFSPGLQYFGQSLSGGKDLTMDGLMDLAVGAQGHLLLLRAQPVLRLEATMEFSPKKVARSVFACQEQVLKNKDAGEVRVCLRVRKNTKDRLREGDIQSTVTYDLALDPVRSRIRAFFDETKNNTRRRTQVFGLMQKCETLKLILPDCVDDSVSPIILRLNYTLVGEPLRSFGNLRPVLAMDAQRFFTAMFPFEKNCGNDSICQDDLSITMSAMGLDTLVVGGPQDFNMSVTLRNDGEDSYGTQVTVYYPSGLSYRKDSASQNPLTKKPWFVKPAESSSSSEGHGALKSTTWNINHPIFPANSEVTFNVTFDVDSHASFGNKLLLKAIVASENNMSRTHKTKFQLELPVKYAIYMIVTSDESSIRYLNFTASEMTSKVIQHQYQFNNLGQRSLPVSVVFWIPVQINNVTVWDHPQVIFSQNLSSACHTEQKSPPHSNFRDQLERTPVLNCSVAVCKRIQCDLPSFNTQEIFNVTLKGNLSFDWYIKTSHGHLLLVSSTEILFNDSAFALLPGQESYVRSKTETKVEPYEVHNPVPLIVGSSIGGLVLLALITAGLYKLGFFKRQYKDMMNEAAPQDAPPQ
Chain of integrin CD11b/CD18 (P11835 24-771): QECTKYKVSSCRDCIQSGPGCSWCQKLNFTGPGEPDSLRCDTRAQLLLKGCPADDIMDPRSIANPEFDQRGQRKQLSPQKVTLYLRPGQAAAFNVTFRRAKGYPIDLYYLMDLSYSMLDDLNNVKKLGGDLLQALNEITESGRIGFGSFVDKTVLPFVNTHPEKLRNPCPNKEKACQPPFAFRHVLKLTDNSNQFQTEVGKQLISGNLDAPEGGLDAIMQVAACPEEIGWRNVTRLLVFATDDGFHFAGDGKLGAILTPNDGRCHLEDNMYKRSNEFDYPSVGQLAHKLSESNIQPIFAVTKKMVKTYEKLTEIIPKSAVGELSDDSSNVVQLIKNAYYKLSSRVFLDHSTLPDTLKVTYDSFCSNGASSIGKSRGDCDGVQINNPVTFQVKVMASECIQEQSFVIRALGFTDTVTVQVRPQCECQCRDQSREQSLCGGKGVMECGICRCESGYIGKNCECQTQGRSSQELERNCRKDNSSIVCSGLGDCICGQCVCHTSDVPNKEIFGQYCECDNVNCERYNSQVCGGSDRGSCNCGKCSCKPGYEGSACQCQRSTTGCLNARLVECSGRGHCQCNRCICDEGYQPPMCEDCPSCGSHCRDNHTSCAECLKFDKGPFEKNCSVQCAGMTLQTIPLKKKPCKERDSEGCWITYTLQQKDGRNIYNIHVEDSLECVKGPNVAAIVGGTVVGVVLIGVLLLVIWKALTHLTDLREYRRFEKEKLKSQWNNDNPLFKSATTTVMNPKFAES

Structure (SMILES) | neutrophil adhesion to Fg on integrin activation by agonist (integrin CD11b/CD18) | IC50 (integrin CD11a/CD18) [µM]
CCCCCCCCCCCCCC(=O)O[C@@H]1[C@@H](C)[C@@]2(O)[C@@H](C=C(CO)C[C@]3(O)C(=O)C(C)=C[C@@H]23)[C@@H]2C(C)(C)[C@]12OC(C)=O [PMA, phorbol 12-myristate 13-acetate] | dramatic increase | –
CC[C@H](C)C(=O)O[C@H]1C[C@@H](C)C=C2C=C[C@H](C)[C@H](CC[C@@H]3C[C@@H](O)CC(=O)O3)[C@H]21 [lovastatin] | – | 25
